Measurements collected from several papers.
Each line is one published result; the experiments were not run side by side.
Target: Serine/threonine-protein kinase pim-2 (PIM2, Homo sapiens, UniProt Q9P1W9)

With `CC(C)CC(=O)N1CCc2nc(-c3ccc(Br)cc3)nc(N(C)Cc3ccccc3)c2C1` the remaining binding was 100% (cell-free assay, competition with immobilised ligand; 0.1 µM).
`COc1cc(Nc2cnc(C#N)c(O[C@H](C)CN(C)C)n2)ncc1-c1cnn(C)c1` gave a remaining activity of 98% (enzyme activity, inhibitor, radiometric; 1 µM).
`Cc1sc(C(=O)NC2COC2)cc1-n1cc(NC(=O)Nc2c(F)cccc2Cl)cn1` gave a remaining activity of 96.5% (enzyme activity, inhibitor; 10 µM).
For `O=C1Nc2ccc(Cl)cc2C1=Cc1cc(Cl)c(O)c(Cl)c1`, the remaining signal was 48.6% (cell-free assay; 0.5 µM).
`O=C(Nc1cnn(-c2csc(C(=O)NC3COC3)c2)c1)Nc1ccccc1Cl` has a remaining activity of 96.4% (enzyme activity, inhibitor; 5 µM).
`Cc1ccc(C(=O)NCc2ccsc2)cc1C#Cc1cn(C(C)C)c2ncnc(N)c12` has an activity vs control of 92% (enzyme activity, inhibitor; 1 µM).
For `Cc1ccc(NC(=O)c2ccc(C)c(C(F)(F)F)c2)cc1C#Cc1nn(C2CCC(O)CC2)c2ncnc(N)c12` (stereo not shown), the remaining signal was 112% (cell-free assay; 10 µM).
`Cn1nc(C(F)(F)F)cc1-c1cnc(N2CCc3cc(S(=O)(=O)Nc4c(F)cc(Cl)cc4F)cc(N4CCCC4=O)c32)nc1` has a remaining binding of 100% (cell-free assay, competition with immobilised ligand; 1 µM).
The activity vs control of `FC(F)(F)Oc1cccc(-c2cnc3ccc(-c4ccncc4)nn23)c1` is reported as 83% (enzyme activity, inhibitor, radiometric; 5 µM).
`C[C@@H]1CN(c2cc(-c3n[nH]c4ccc(OC5(C)CC5)cc34)ncn2)C[C@H](C)O1` gave a remaining binding of 88% (cell-free assay, competition with immobilised ligand; 0.1 µM).
The remaining signal of `Cc1ccc(NC(=O)c2ccc(CN3CCN(C)CC3)cc2)cc1Nc1nc(-c2cccnc2)cs1` is reported as 118% (cell-free assay; 0.5 µM).
For `Nc1ncnc2occ(-c3ccc(NC(=O)Nc4cc(C(F)(F)F)ccc4F)cc3)c12`, the remaining signal was 100% (cell-free assay, inhibitor; 20 µM).
The inhibition of `CCCS(=O)(=O)Nc1ccc(F)c(C(=O)c2c[nH]c3ncc(-c4ccc(Cl)cc4)cc23)c1F` is reported as < 10% (enzyme activity, inhibitor; 1 µM).
The remaining activity of `COc1cc(Cl)c(C(=O)N[C@@H](CN[C@H]2CC[C@@H](N)CC2)Cc2ccc(C#N)cc2)cc1-c1ccc(CN[C@H](C)c2ccc(C)cc2)o1` is reported as 92% (enzyme activity, inhibitor; 1 µM).
For `CCN(CC)c1ccc(C2=NNC(=O)CC2C)cc1[N+](=O)[O-]` (stereo not shown), the remaining activity was 108% (enzyme activity, inhibitor; 10 µM).
`O=C(CSc1nc2nccnc2c(=O)n1CCc1ccccc1)Nc1nccs1` has an inhibition of -5% (enzyme activity, inhibitor; 10 µM).
The activity vs control of `Cc1cc(NC(=O)c2cccc3cc(-c4cccc5[nH]nc(N)c45)ccc23)ccc1F` is reported as 87% (enzyme activity, inhibitor; 0.1 µM).
`O=C1NC(=O)c2cc(Nc3ccc(F)cc3)c(Nc3ccc(F)cc3)cc21` gave a remaining signal of 98.6% (cell-free assay; 0.5 µM).
With `Cc1nc(N2CC[C@@H](O)C2)ncc1-c1cc(C(F)(F)F)cc2[nH]ncc12` the remaining binding was 89% (binding, competition with immobilised ligand; 1 µM).
The inhibition of `CNC(=O)c1cc(Oc2ccc(NC(=O)Nc3ccc(Cl)c(C(F)(F)F)c3)cc2)ccn1` is reported as 9% (enzyme activity, inhibitor; 10 µM).
The remaining activity of `CC(C)(C)C(=O)c1sc(NC2CCCCC2)nc1N` is reported as 109% (enzyme activity, inhibitor; 10 µM).
`Oc1cccc(-c2nc(N3CCOCC3)c3oc4ncccc4c3n2)c1` has a remaining activity of 90% (enzyme activity, inhibitor; 10 µM).
`CC/C(=N\NC(=O)NCc1cccc(O)c1)c1ccc(O)c(C)c1O` has an inhibition of -5% (enzyme activity, inhibitor; 0.1 µM).
For `O=C1NC(c2ccccn2)Sc2ccccc21` (stereo not shown), the remaining binding was 88% (cell-free assay, competition with immobilised ligand; 1 µM).
For `CCOc1cc(-c2nncn2C)ccc1Nc1ncc2cc(C)nc(NCC(C)(C)C)c2n1`, the inhibition was < 15% (enzyme activity, inhibitor, FRET; 1 µM).
The remaining binding of `CCC(=O)N[C@H]1CC[C@@H](C(=O)N(C)c2ccc(-c3nc4ccccc4o3)cc2)C1` is reported as 100% (cell-free assay, competition with immobilised ligand; 1 µM).
The inhibition of `COc1cc2ncnc(Nc3ccc(Oc4ccccc4)c(C)c3C)c2cc1OC` is reported as -2% (enzyme activity, inhibitor; 1 µM).
`CC(=O)N1CCC(c2ccc(C(=O)NC(=N)N)cc2C(F)(F)F)CC1` gave a remaining binding of 100% (cell-free assay, competition with immobilised ligand; 1 µM).
With `CC(C)(C)c1nc2c(s1)c1nc(N)ncc1c1ccc(NS(=O)(=O)c3c(F)cccc3F)c(F)c12` the remaining activity was 81% (enzyme activity, inhibitor, radiometric; 1 µM).
`COc1ccc2c(c1)O[C@@H](c1ccc(OC)c(OC)c1)C[C@H]2NC(=O)C1(c2ccc3c(c2)OC(F)(F)O3)CC1` gave a remaining binding of 100% (cell-free assay, competition with immobilised ligand; 1 µM).
For `Cc1ccc(Nc2nccc(N(C)c3ccc4c(C)n(C)nc4c3)n2)cc1S(N)(=O)=O`, the remaining activity was 101% (enzyme activity, inhibitor; 0.5 µM).
